Measurements from ChEMBL document CHEMBL1126153, “Synthesis and biological activity of certain alkyl 5-(alkoxycarbonyl)-1H-benzimidazole-2-carbamates and related derivatives: a new class of potential antineoplastic and antifilarial agents” (J Med Chem, 1992).
pIC50: −log10 of the molar value.

Tests used:
[1] = organism: Homo sapiens; assay: Compound was tested in vitro for its inhibitory activity against human epidermoid carcinoma cell (H. Ep. 2) growth at a concentration of 10 uM; type: functional; conditions: HEp-2
[2] = system: L1210; assay: In vitro for its inhibitory activity against L1210 murine leukemia cell growth; type: functional, cell-based; conditions: Mus musculus
Outline: (§1)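 L1210 cells were grown in static suspension culture in Fischer's medium with test compound, and counted twice daily over 3 days. Growth rate is the control population doubling time (average 12 h) divided by the treated doubling time, as a % of control. The IC50 is the concentration that reduces the growth rate to 50% of control.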

[3] = system: Brugia pahangi; assay: Antifilarial activity was measured against the adult worms of Brugia pahangi in jirds by subcutaneous administration at a dose of 6.2 mg/Kg/day; type: functional
Outline: (§2)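 Jirds carrying implanted adult worms (three to five per group) were dosed once daily for 5 consecutive days, or on day 1 only where noted. Dosing was subcutaneous or oral, with drug as a solution or suspension in aqueous 1% (hydroxyethyl)cellulose plus 0.1% Tween 80. Survivors were necropsied 55 to 70 days after the first dose and searched for adult worms. Counts are given as % of control.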

[4] = system: Brugia pahangi; assay: Antifilarial activity was measured against the adult worms of Brugia pahangi in jirds by subcutaneous administration at a concentration of 12.5 mg/Kg/day
[5] = system: L1210; assay: In vitro test against L1210 murine leukemia cell growth rate at 10 uM concentration; type: functional, Mus musculus; outline: as §1
[6] = system: Brugia pahangi; assay: Antifilarial activity was measured against the adult worms of Brugia pahangi in jirds by subcutaneous administration at a concentration of 25 mg/Kg/day
[7] = organism: Homo sapiens; assay: Compound was tested in vitro against human epidermoid carcinoma cell (H. Ep. 2) growth rate at a concentration of 10 uM; type: functional
[8] = system: Brugia pahangi; assay: Antifilarial activity was measured against the adult worms of Brugia pahangi in jirds by subcutaneous administration at a dose of 25 mg/Kg/day; type: functional; outline: as §2
[9] = system: L1210; assay: Compound was tested in vitro against L1210 murine leukemia cell growth rate at a concentration of 100 uM; type: functional, Mus musculus; outline: as §1
[10] = system: Brugia pahangi; assay: Antifilarial activity measured against the adult worms of Brugia pahangi in jirds by subcutaneous administration; type: functional; design: concentration or dose not given beside the values; outline: as §2
[11] = system: L1210; assay: Compound was tested in vitro for its inhibitory activity against L1210 murine leukemia cell growth at a concentration of 100 uM; type: functional, cell-based; conditions: Mus musculus; outline: as §1
[12] = system: Brugia pahangi; assay: Antifilarial activity measured against the adult worms of Brugia pahangi in jirds by subcutaneous administration; design: concentration or dose not given beside the values
[13] = system: Brugia pahangi; assay: Antifilarial activity was measured against the adult worms of Brugia pahangi in jirds by subcutaneous administration at a dose of 100 mg/Kg/day; type: functional; outline: as §2
[14] = system: Brugia pahangi; assay: Antifilarial activity was measured against the adult worms of Brugia pahangi in jirds by subcutaneous administration at a dose of 1.6 mg/kg/day; type: functional; outline: as §2
[15] = system: Brugia pahangi; assay: Antifilarial activity was measured against the adult worms of Brugia pahangi in jirds by subcutaneous administration at a dose of 12.5 mg/kg/day; type: functional; outline: as §2
[16] = system: Acanthocheilonema viteae; assay: Antifilarial activity was measured against the adult worms of Acanthocheilonema viteae in jirds by oral administration at a concentration of 100 mg/kg/day; type: functional; outline: as §2
[17] = system: Brugia pahangi; assay: Antifilarial activity was measured against the adult worms of Brugia pahangi in jirds by subcutaneous administration at a concentration of 100 mg/kg/day
[18] = system: Acanthocheilonema viteae; assay: Antifilarial activity was measured against the adult worms of Acanthocheilonema viteae in jirds by subcutaneous administration at a concentration of 50 mg/kg/day; type: functional; outline: as §2
[19] = system: Acanthocheilonema viteae; assay: Antifilarial activity was measured against the adult worms of Acanthocheilonema viteae in jirds by oral administration at a dose of 100 mg/kg/5 days; type: functional; outline: as §2
[20] = system: Brugia pahangi; assay: Antifilarial activity was measured against the adult worms of Brugia pahangi in jirds by subcutaneous administration at a dose of 100 mg/kg/day; type: functional; outline: as §2
[21] = system: Brugia pahangi; assay: Antifilarial activity was measured against the adult worms of Brugia pahangi in jirds by subcutaneous administration at a dose of 50 mg/kg/day; type: functional; outline: as §2
[22] = system: Brugia pahangi; assay: Antifilarial activity was measured against the adult worms of Brugia pahangi in jirds by oral administration at a dose of 100 mg/kg/day; type: functional; outline: as §2
[23] = system: Brugia pahangi; assay: Antifilarial activity was measured against the adult worms of Brugia pahangi in jirds by subcutaneous administration at a dose of 25 mg/kg/day
[24] = system: Brugia pahangi; assay: Antifilarial activity was measured against the adult worms of Brugia pahangi in jirds by subcutaneous administration at a dose of 6.2 mg/kg/day; type: functional; outline: as §2
[25] = system: Acanthocheilonema viteae; assay: Antifilarial activity was measured against the adult worms of Acanthocheilonema viteae in jirds by subcutaneous administration at a dose of 15.6 mg/kg/5 days; type: functional; conditions: in the assay text read “1.56 mg/kg/5 days” for “15.6 mg/kg/5 days”; outline: as §2
[26] = system: Brugia pahangi; assay: Antifilarial activity was measured against the adult worms of Brugia pahangi in jirds by subcutaneous administration at a dose of 6.5 mg/kg/day; type: functional; outline: as §2

Compound	pIC50 [2]	Control [5] [%]	Control [10] [%]	Control [12] [%]	further results
CCOC(=O)Nc1nc2cc(C(=O)O)ccc2[nH]1			90		Control [9]: 100%
COC(=O)Nc1nc2cc(NC(=O)c3ccccc3F)ccc2[nH]1				116	Control [9]: 0%; pIC50 [11]: 4.85
COC(=O)Nc1nc2cc(C(=O)c3cccs3)ccc2[nH]1 [NOCODAZOLE]	7.42	0			pIC50 [1]: 7.48; Control [7]: 0%
COC(=O)Nc1nc2cc(C(=O)O)ccc2[nH]1		100			Control [13]: 0%
COC(=O)Nc1nc2cc(C(=O)N3CCNCC3)ccc2[nH]1				55	
COC(=O)Nc1nc2cc(C(=O)N3CCN(C)CC3)ccc2[nH]1		100			Control [17]: 101%
COC(=O)Nc1nc2cc(C(=O)N3CCN(C(=O)N(C)C)CC3)ccc2[nH]1				94	
COC(=O)Nc1nc2cc(C(=O)N(C)C)ccc2[nH]1		88		95	
CCN(CC)C(=O)N1CCN(C(=O)c2ccc3[nH]c(NC(=O)OC)nc3c2)CC1		100		100	
COC(=O)Nc1nc2cc(NC(=O)c3ccc(F)cc3)ccc2[nH]1				133	
COC(=O)Nc1nc2cc(C(=O)Nc3ccc(F)cc3)ccc2[nH]1		92		67	
COC(=O)Nc1nc2cc(C(=O)OCC(C)(C)C)ccc2[nH]1			82		
COC(=O)Nc1nc2cc(C(=O)OCc3cccs3)ccc2[nH]1		93	71		pIC50 [1]: 5.64; Control [7]: 0%
COC(=O)Nc1nc2cc(C(=O)OCc3ccc(F)cc3)ccc2[nH]1			83		
COC(=O)Nc1nc2cc(NC(=O)c3cccc(F)c3)ccc2[nH]1		100			
COC(=O)Nc1nc2cc(C(=O)Nc3ccc(C(F)(F)F)cc3)ccc2[nH]1		100		77	
COC(=O)Nc1nc2cc(C(=O)N3CCOCC3)ccc2[nH]1					Control [9]: 0%; pIC50 [11]: 4.22

More lines, main results first:

pIC50 [2]	Compound	Control [5] [%]	Control [10] [%]	Control [12] [%]	further results
5.30	COC(=O)Nc1nc2cc(C(=O)OC)ccc2[nH]1	50			pIC50 [1]: 5.96; Control [3]: 79%; Control [4]: 12%; Control [6]: 4%; Control [7]: 0%; Control [8]: 53%
< 5.00	C=CCOC(=O)c1ccc2[nH]c(NC(=O)OC)nc2c1	75	87		
5.16	COC(=O)Nc1nc2cc(C(=O)OCC3CC3)ccc2[nH]1	45	69		
5.55	CCOC(=O)c1ccc2[nH]c(NC(=O)OC)nc2c1	0	0		pIC50 [1]: 6.62; Control [14]: 100%; Control [7]: 0%; Control [15]: 6%
5.66	O=C(Nc1nc2cc(C(=O)OCC3CC3)ccc2[nH]1)OCC1CC1	24	72		
5.07	COC(=O)Nc1nc2cc(C(=O)NCC(C)(C)C)ccc2[nH]1	48		50	Control [16]: 54%; Control [17]: 0%; Control [18]: 0%
5.13	CCCOC(=O)c1ccc2[nH]c(NC(=O)OC)nc2c1	38			Control [17]: 100%
5.09	CCCOC(=O)Nc1nc2cc(C(=O)OCCC)ccc2[nH]1	36	85		
6.12	CCOC(=O)Nc1nc2cc(C(=O)OCC)ccc2[nH]1	0	62		pIC50 [1]: 6.54; Control [7]: 0%
5.00	CCNC(=O)c1ccc2[nH]c(NC(=O)OC)nc2c1	41			pIC50 [1]: 5.22; Control [19]: 80%; Control [20]: 0%; Control [21]: 0%; Control [22]: 89%; Control [7]: 0%; Control [23]: 0%
6.15	COC(=O)Nc1nc2cc(C(=O)OC(C)C)ccc2[nH]1	0		0	pIC50 [1]: 6.66; Control [24]: 18%; Control [14]: 51%; Control [22]: 100%; Control [7]: 0%; Control [15]: 0%
6.13	COC(=O)Nc1nc2cc(C(=O)OCCC(C)CC(C)(C)C)ccc2[nH]1 (stereo unspecified)	0	85		
5.00	C#CCOC(=O)c1ccc2[nH]c(NC(=O)OC)nc2c1	58	79		
5.70	COC(=O)Nc1nc2cc(C(=O)NC(C)C)ccc2[nH]1	0	0		pIC50 [1]: 5.80; Control [25]: 57%; Control [26]: 4%; Control [14]: 94%; Control [22]: 110%; Control [7]: 0%; Control [15]: 0%
6.14	CC(C)OC(=O)Nc1nc2cc(C(=O)OC(C)C)ccc2[nH]1	0	87		pIC50 [1]: 6.41; Control [7]: 0%
5.00	COC(=O)Nc1nc2cc(C(=O)OCCC(C)C)ccc2[nH]1	60	69		
